For orientation: CL/F means clearance divided by bioavailability, as obtained after extravascular dosing.

Data on three compounds can be found in article PMC6028884 (Clinical Pharmacokinetics, 2017).

Each structure is given as a SMILES string. “Also recorded” adds a separate entry of the source.

The conditions of series [1]: cited from earlier work.
A further series deals with plasma protein. The following applies: cited from earlier work.
The conditions of series [2]: strong CYP3A inhibitor ketoconazole; cited from earlier work.
The test system of the next series is cytochrome P450 (CYP) 3A. The settings on record: in vitro; cited from earlier work.
For the next series, the system named is CYP2D6. The following applies: in vitro; cited from earlier work.
The nature of series [3]: Population pharmacokinetic analysis. The class given is in vivo, human.
The format of series [4] is in vivo, human. The method in brief:
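Used a two-compartment population PK model with first-order absorption and elimination, fitted by nonlinear mixed-effects modelling. Data were LC-MS plasma concentrations from healthy subjects and RA patients given 1–48 mg immediate-release oral doses. Simulations ran 200 replicates using demographics of RA patients from two phase IIb trials.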

A further series deals with rheumatoid arthritis. The following applies: phase IIb studies, 12 weeks; cited from earlier work.
For series [5] the following is noted: immediate-release formulation, compared with fasting conditions; cited from earlier work.
The conditions of series [6]: cited from earlier work. This is another data set of the same source.
The mark [7] stands for this setting: Population analysis, point estimate (%RSE), final model.
The mark [8] stands for this setting: matched on sex and creatinine clearance.
Setting [9] is: steady state, matching on other covariates.

As for `O=C(Nc1nc2cccc(-c3ccc(CN4CCS(=O)(=O)CC4)cc3)n2n1)C1CC1` [filgotinib], the “oral clearance in subjects with RA compared with healthy subjects” value in [1] is reported as “lower”.
In the case of `C[C@@H]1CCN(C(=O)CC#N)C[C@@H]1N(C)c1ncnc2[nH]ccc12` [tofacitinib], the “oral clearance in subjects with RA compared with healthy subjects” value in [1] was “lower”.
Regarding `CC[C@@H]1CN(C(=O)NCC(F)(F)F)C[C@@H]1c1cnc2cnc3[nH]ccc3n12` [upadacitinib, Upadacitinib], the plasma protein binding in the series on plasma protein is given as less than 50%. In [2], the “increase of upadacitinib exposures by ketoconazole” value is listed as “approximately 75%”. Moreover, the “substrate status for CYP3A” value in the series with cytochrome P450 (CYP) 3A is reported as “non-sensitive substrate”. For the same compound, the “contribution of CYP2D6 to metabolism” value in the series on CYP2D6 was “potentially minor metabolic contribution; also recorded: minor contributor”. Further, the “linearity of pharmacokinetics with respect to dose” value in [3] (1-48 mg immediate-release doses) is on record as “dose-proportional; also recorded: did not deviate significantly from linearity; also recorded: did not significantly deviate from linearity”. In addition, in [3] (Bootstrap analysis, mean), the ALAG1 is given as 0.48 h, the “Additive residual error SD” value was 0.17 ng/mL, the “Exponent for the effect of body weight on Vc/F (θ5)” value (from here on “Exponent for the effect”) came to 0.50 and the Ka was 20.1 h⁻¹. Further, in series [3] (Bootstrap analysis, mean), the “Proportional residual error SD” value is given as 31%, the Q/F is 3.24 L/h, the “Ratio of CL/F in RA patients compared with healthy subjects (θ1)” value (“Ratio of CL/F in RA patients” below) came out at 0.76 and the “Ratio of CL/F in females compared with males (θ2)” value (“Ratio of CL/F in females” below) is 0.86. In series [3] (Bootstrap analysis, mean), the “Ratio of Vc/F in females compared with males (θ4)” value (from here on “Ratio of Vc/F in females”) is reported as 0.75, the Vc/F was 145 L, the Vp/F is reported as 65.4 L and the “ωIOV2 on ALAG1 (phase II study visits only)” value (shortened to “ωIOV2 on ALAG1”) is listed as 0.079. For the same compound, in series [3] (Bootstrap analysis, mean (188 successful runs out of 200)), the apparent clearance (CL/F) came out at 39.8 L/h. In [3] (Bootstrap analysis, median), the ALAG1 was 0.48 h, the “Additive residual error SD” value was determined as 0.17 ng/mL, the “Exponent for the effect” value was 0.50 and the Ka worked out at 12.2 h⁻¹. In addition, in [3] (Bootstrap analysis, median), the “Proportional residual error SD” value turned out to be 31%, the Q/F was 3.23 L/h, the “Ratio of CL/F in RA patients” value was found to be 0.76 and the “Ratio of CL/F in females” value amounted to 0.86. Moreover, in series [3] (Bootstrap analysis, median), the “Ratio of Vc/F in females” value was determined as 0.75, the Vc/F is 145 L, the Vp/F came out at 64.6 L and the “ωIOV2 on ALAG1” value worked out at 0.079. Further, in series [3] (Bootstrap analysis, median (188 successful runs out of 200)), the CL/F came to 39.8 L/h. In [3] (setting [7]), the ALAG1 is 0.48 (0.017) h, the “Additive residual error SD” value is listed as 0.18 (13) ng/mL, the “Proportional residual error SD” value was 31 (13) % and the Q/F is on record as 3.23 (2.5) L/h. Moreover, in series [3] (setting [7]), the “Ratio of CL/F in RA patients” value is recorded as 0.76 (2.9), the “Ratio of CL/F in females” value is 0.86 (2.8), the “Ratio of Vc/F in females” value was 0.75 (1.6) and the Vp/F is listed as 64.3 (1.1) L. In series [3] (setting [7]), the “ωIOV2 on ALAG1” value is 0.08 (1.5). In series [3] (Population analysis, point estimate (%RSE), final model, (BW/74 kg)^θ5), the “Exponent for the effect” value is listed as 0.50 (15.8). Also, the Vc/F in series [3] (Population analysis, point estimate (%RSE), final model, reference male, 74 kg) is 146 (2.2) L. Further, the Ka in [3] (Population analysis, point estimate, final model) is 12.3 h⁻¹. Moreover, in [3] (in vivo), the “correlation of clearance with body weight” value is recorded as “not correlated” and the “lower CL/F in females compared with males” value was 14%. In addition, the “effect of CYP2D6 phenotype on upadacitinib clearance” value in series [3] (phenotype determined from pharmacogenetic analysis) is listed as “not correlated; also recorded: not a statistically significant covariate”. In addition, in series [3] (typical healthy male), the “absorption lag time (ALAG1), estimate (95% CI)” value is reported as 0.48 (0.47–0.49) h and the “mean absorption time (calculated as 1/Ka), estimate (95% CI)” value was 0.08 (0.04–0.12) h. Besides, the “oral clearance (CL/F), population estimate (95% bootstrap CI)” value in series [3] (typical healthy male, body weight 74 kg, creatinine clearance […]) was 39.7 (37.8–41.5) L/h. In series [4] (setting [8]), the “AUC, body weight < 60 kg or > 100 kg compared with 60-100 kg” value was “same”; the “higher Cmax, body weight < 60 kg compared with 60-100 kg” value is recorded as “approximately 10%”; the “lower Cmax, body weight > 100 kg compared with 60-100 kg” value was “approximately 10%”. Moreover, in series [4] (steady state), the “higher Cmax in females compared with males” value was 26%. In addition, in [4] (setting [9]), the “higher upadacitinib AUC in females relative to males” value stood at 16% and the “higher upadacitinib AUC in subjects with RA relative to healthy volunteers” value was determined as 32%. Further, the safety profile result with rheumatoid arthritis is “acceptable safety profile”. Besides, in series [5], the “decrease of Cmax by food” value is listed as “approximately 20%” and the “delay of time to Cmax (Tmax) by food” value is reported as “approximately 2 h”. In addition, the “upadacitinib dose eliminated unchanged in urine” value in series [6] is “Approximately 20%”. Also, the accumulation in plasma entry in [6] (multiple twice-daily dosing) is recorded as “no accumulation”. Besides, in [6] (over the evaluated dose range), the “dose proportionality of exposures” value is recorded as “approximately dose proportional”. For the same compound, in series [6] (phase I studies, immediate-release capsules), the functional half-life result was “approximately 4 h”. In addition, the tolerability result in [6] (single doses up to 48 mg and multiple twice-daily doses up to 24 mg, immediate-release capsules) is reported as “well-tolerated”.
